Source: PMC4716540 (British Journal of Cancer, 2015)

Tested on: Hsp70 in peripheral blood mononuclear cells (PBMCs)
Test: Hsp70 levels in PBMCs by western blot as biomarker for Hsp90 inhibition
Format: in vivo, human
In short: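 Patients with relapsed/refractory B-cell malignancies received the test compound by 1-h IV infusion on days 1–5 of a 14-day cycle (cohorts 14–176 mg m⁻², 3+3 design). Hsp70 was measured by western blot at an independent central laboratory, as change from baseline, and summarised descriptively by dose level.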

Structure (SMILES): CCc1c(O)cc(O)c(C(=O)c2ccc(OCCN3CCOCC3)c(OC)c2)c1CC(=O)N(CCOC)CCOC [KW-2478]
- Hsp70 induction above baseline in PBMCs (doses ⩾71 mg m^–2, 8 h after dosing on days 1 and 5): ≥ 25%
- Doses at which Hsp70 levels in PBMCs increased (target inhibition inferred) (western blot): ≥ 71 mg m^–2
